Assay [1] in a line: Inhibition of chymotrypsin-like activity of human 20s proteasome beta 5 subunit assessed as hydrolysis of fluorogenic substrate.
A further assay concerns HepG2. The experiment in a line: Cytotoxicity against human HepG2 cells after 72 hrs by MTT assay. It counts as functional, cell-based. Particulars: HepG2, 72 h. The essentials: (§1)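 BGC-823, KB, NCI-H460, HepG2 and SW-480 cells were maintained in RPMI 1640 with 10% FBS at 37 °C, 5% CO2. MTT added from a 5 mg/mL solution for 4 h at 37 °C. Formazan dissolved in DMSO after centrifugation, A540 read.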
In general terms: Tetrazolium assays rely on reduction of a dye to a coloured formazan, in cell work by metabolically active cells.

A further assay concerns HL-60. Briefly: Cytotoxicity against human HL60 cells after 72 hrs by MTT assay. The format is functional, cell-based. Conditions: HL-60, 72 h. The essentials:
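HL-60 cells grown in IMDM with 20% FBS at 37 °C, 5% CO2. MTT added from a 5 mg/mL solution for 4 h at 37 °C. Plates centrifuged, medium discarded, formazan dissolved in DMSO, absorbance read at 540 nm.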

Another assay deals with SK-OV-3. Briefly: Cytotoxicity against human SKOV3 cells after 72 hrs by MTT assay. The format is functional, cell-based. Particulars: SK-OV-3, 72 h. An outline of the steps: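 SKOV-3 cells were cultured in McCoy's 5A with 10% FBS at 37 °C, 5% CO2. MTT added from a 5 mg/mL solution for 4 h at 37 °C. Formazan dissolved in DMSO, absorbance measured at 540 nm.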
A further assay deals with NCI-H460. The experiment in a line: Cytotoxicity against human H460 cells after 72 hrs by MTT assay. It counts as functional, cell-based. Particulars: NCI-H460, 72 h. The essentials: as §1
In the next assay the test system is U-266. Briefly: Cytotoxicity against human U266 cells after 72 hrs by MTT assay. It counts as functional, cell-based. Particulars: U-266, 72 h. The essentials: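 U266 myeloma cells were grown in RPMI 1640 with 15% FBS at 37 °C, 5% CO2. MTT added from a 5 mg/mL solution for 4 h at 37 °C. Plates centrifuged, formazan dissolved in DMSO, absorbance at 540 nm.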

Another assay deals with KB. Briefly: Cytotoxicity against human KB cells after 72 hrs by MTT assay. It counts as functional, cell-based. The essentials:
as §1

The subject of a further assay is A549. Briefly: Cytotoxicity against human A549 cells after 72 hrs by MTT assay. Particulars: A549, 72 h. The format is functional, cell-based. An outline of the steps: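 A549 cells were cultured in F12-K with 10% FBS at 37 °C, 5% CO2. MTT from a 5 mg/mL solution added for 4 h at 37 °C. Medium removed after centrifugation, formazan taken up in DMSO, read at 540 nm.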

Another assay deals with BGC-823. The experiment in a line: Cytotoxicity against human BGC823 cells after 72 hrs by MTT assay. The format is functional, cell-based. Conditions: BGC-823, 72 h. The essentials:
as §1

In the next assay the test system is SW480. Briefly: Cytotoxicity against human SW480 cells after 72 hrs by MTT assay. The format is functional, cell-based. Conditions: SW480, 72 h. The essentials:
as §1

A further assay has as its system HeLa. Briefly: Cytotoxicity against human HeLa cells after 72 hrs by MTT assay. The format is functional, cell-based. The essentials: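 HeLa cells were cultured in EMEM with 10% FBS at 37 °C, 5% CO2. MTT added from a 5 mg/mL solution for 4 h at 37 °C. Plates centrifuged, formazan dissolved in DMSO, A540 read.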

The IC50 is the concentration that inhibits the measured activity by half.

Consider `Cc1ccc(C[C@H](NC(=O)[C@H](Cc2ccccc2)NC(=O)C2CCc3ccccc3C2)B2O[C@@H]3C[C@@H]4C[C@@H](C4(C)C)[C@]3(C)O2)cc1` (stereo not given in full), for which, in [1], the IC50 was 1.16 nM.

With `CC(C)C[C@H](NC(=O)[C@H](Cc1ccccc1)NC(=O)C1CCc2ccccc2C1)B1O[C@@H]2C[C@@H]3C[C@@H](C3(C)C)[C@]2(C)O1` (stereo not given in full), the half-maximal inhibitory concentration (IC50) in assay [1] is 1.46 nM.

On to `CC(C)(C)OC(=O)N[C@@H](Cc1ccc(O)cc1)C(=O)N[C@@H](Cc1ccccc1)B1O[C@@H]2C[C@@H]3C[C@@H](C3(C)C)[C@]2(C)O1`, for which the IC50 in assay [1] was determined as 114 nM.

With `CC(=O)N[C@@H](Cc1ccccc1)C(=O)N[C@@H](CC(C)C)B1O[C@@H]2C[C@@H]3C[C@@H](C3(C)C)[C@]2(C)O1`, in assay [1], the IC50 came to 2.34 nM.

Consider `CC(C)C[C@H](NC(=O)[C@H](Cc1cccc2ccccc12)NC(=O)c1ccc2ccccc2c1)B1O[C@@H]2C[C@@H]3C[C@@H](C3(C)C)[C@]2(C)O1`, for which, in assay [1], the IC50 was determined as 2.46 nM.

For the molecule `CC(C)C[C@H](NC(=O)OC(C)(C)C)C(=O)N[C@@H](Cc1ccccc1)B1O[C@@H]2C[C@@H]3C[C@@H](C3(C)C)[C@]2(C)O1`, the half-inhibitory concentration (IC50) in assay [1] came to 120 nM.

Take `Cc1ccc(C[C@H](NC(=O)[C@H](Cc2ccccc2)NC(=O)[C@H]2CCCc3ccccc32)B2O[C@@H]3C[C@@H]4C[C@@H](C4(C)C)[C@]3(C)O2)cc1`: the IC50 in [1] was 6.7 nM.

On to `Cc1ccc(C[C@H](NC(=O)[C@H](Cc2c[nH]c3ccccc23)NC(=O)OCc2ccccc2)B2O[C@@H]3C[C@@H]4C[C@@H](C4(C)C)[C@]3(C)O2)cc1`, for which the IC50 in [1] turned out to be 3.34 nM.

With `CC(C)C[C@H](NC(=O)[C@H](Cc1ccccc1)NC(=O)[C@H]1CCCc2ccccc21)B1O[C@@H]2C[C@@H]3C[C@@H](C3(C)C)[C@]2(C)O1`, in [1], the IC50 was determined as 1.12 nM.

Turning to `CC(C)C[C@@H](NC(=O)[C@H](Cc1ccccc1)NC(=O)c1cccc2c1CCCC2)B(O)O`, the IC50 in assay [1] was determined as 9.19 nM.

Take `Cc1ccc(C[C@H](NC(=O)[C@H](Cc2ccccc2)NC(=O)c2cnccn2)B2O[C@@H]3C[C@@H]4C[C@@H](C4(C)C)[C@]3(C)O2)cc1`: the IC50 in assay [1] turned out to be 4.85 nM.

As for `O=C(N[C@@H](Cc1ccccc1)C(=O)N[C@@H](Cc1ccc(F)cc1)B(O)O)c1cnccn1`, the IC50 in assay [1] was 4.37 nM.

As for `CC(C)C[C@H](NC(=O)[C@H](Cc1ccc2ccccc2c1)NC(=O)[C@H]1CCCc2ccccc21)B1O[C@@H]2C[C@@H]3C[C@@H](C3(C)C)[C@]2(C)O1`, the IC50 in assay [1] was found to be 6.12 nM.

As for `CC(C)C[C@H](NC(=O)[C@H](Cc1ccccc1)NC(=O)c1cnccn1)B1O[C@@H]2C[C@@H]3C[C@@H](C3(C)C)[C@]2(C)O1`, the IC50 in [1] worked out at 1.92 nM.

With `CCCC[C@H](NC(=O)[C@H](Cc1ccccc1)NC(C)=O)B1O[C@@H]2C[C@@H]3C[C@@H](C3(C)C)[C@]2(C)O1`, the IC50 in assay [1] came to 8.46 nM.

`CC(C)C[C@H](NC(=O)[C@H](Cc1ccccc1)NC(=O)[C@@H]1CCCc2ccccc21)B1O[C@@H]2C[C@@H]3C[C@@H](C3(C)C)[C@]2(C)O1`: the IC50 in [1] came to 5.17 nM.

Turning to `CC(C)C[C@H](NC(=O)[C@H](Cc1ccc(O)cc1)NC(=O)OC(C)(C)C)B1O[C@@H]2C[C@@H]3C[C@@H](C3(C)C)[C@]2(C)O1`, the IC50 in assay [1] was found to be 16.4 nM.

Regarding `CC(C)C[C@H](NC(=O)[C@H](Cc1c[nH]c2ccccc12)NC(=O)C1CCCc2ccccc21)B1O[C@@H]2C[C@@H]3C[C@@H](C3(C)C)[C@]2(C)O1` (stereo not given in full), the IC50 in assay [1] came out at 3.67 nM.

As for `CC(C)C[C@H](NC(=O)[C@H](Cc1c[nH]c2ccccc12)NC(=O)OCc1ccccc1)B1O[C@@H]2C[C@@H]3C[C@@H](C3(C)C)[C@]2(C)O1`, in assay [1], the IC50 is 41.2 nM.

For `CCC[C@H](NC(=O)[C@H](CC(C)C)NC(=O)OC(C)(C)C)B1O[C@@H]2C[C@@H]3C[C@@H](C3(C)C)[C@]2(C)O1`, the IC50 in assay [1] is 49.5 nM.

As to `CC(C)C[C@H](NC(=O)[C@H](Cc1ccccc1)NC(=O)c1cnccn1)B(O)O` [BORTEZOMIB], the IC50 was determined as 37.5 nM with HepG2; 5.5 nM in the assay on HL-60; 130 nM in the assay on SK-OV-3; 115 nM in the assay on NCI-H460; 2.45 nM in the assay on U-266; 59.5 nM in the assay on KB. The IC50 was determined as 255 nM in the assay with A549, 880 nM in the assay on BGC-823, 50 nM in the assay on SW480 and 92 nM in the assay with HeLa.

`CCC(C)[C@H](NC(=O)C1CCCc2ccccc21)C(=O)N[C@@H](CC(C)C)B1O[C@@H]2C[C@@H]3C[C@@H](C3(C)C)[C@]2(C)O1` (stereo not given in full): the IC50 in [1] came out at 17.2 nM.

`CC1(C)[C@@H]2C[C@H]3OB([C@H](Cc4ccccc4)NC(=O)[C@H](Cc4ccccc4)NC(=O)C4CCc5ccccc5C4)O[C@@]3(C)[C@H]1C2` (stereo not given in full): in assay [1], the IC50 came to 3.37 nM.

`CC(C)C[C@@H](NC(=O)[C@H](Cc1ccccc1)NC(=O)c1cnccn1)B(O)O`: the 50% inhibitory concentration (IC50) in assay [1] was 700 nM.

As to `CC(C)C[C@H](NC(=O)[C@H](Cc1cccc2ccccc12)NC(=O)c1cccc2c1CCCC2)B1OC2C[C@@H]3C[C@@H](C3(C)C)[C@]2(C)O1` (stereo not given in full), in [1], the IC50 was 1.34 nM.

In the case of `CC(C)C[C@H](NC(=O)[C@H](Cc1ccccc1)NC(=O)c1cccc2c1CCCC2)B1O[C@@H]2C[C@@H]3C[C@@H](C3(C)C)[C@]2(C)O1`, the IC50 in assay [1] is 0.76 nM.

Consider `CC1(C)[C@@H]2C[C@H]3OB([C@H](Cc4ccccc4)NC(=O)[C@H](Cc4ccccc4)NC(=O)[C@H]4CCCc5ccccc54)O[C@@]3(C)[C@H]1C2`, for which, in [1], the IC50 came to 5.24 nM.

In the case of `CC(C)C[C@H](NC(=O)[C@@H](NC(=O)C1CCCc2ccccc21)C(C)C)B1O[C@@H]2C[C@@H]3C[C@@H](C3(C)C)[C@]2(C)O1` (stereo not given in full), the IC50 in assay [1] was 39 nM.

Regarding `CC(C)C[C@H](NC(=O)[C@H](CC(C)C)NC(=O)C1CCCc2ccccc21)B1O[C@@H]2C[C@@H]3C[C@@H](C3(C)C)[C@]2(C)O1` (stereo not given in full), the IC50 in assay [1] is 14.2 nM.

Turning to `CCCC[C@H](NC(=O)[C@H](Cc1ccccc1)NC(=O)[C@H]1CCCc2ccccc21)B1O[C@@H]2C[C@@H]3C[C@@H](C3(C)C)[C@]2(C)O1`, the IC50 in assay [1] amounted to 1.92 nM.

As for `CC(=O)N[C@@H](Cc1ccccc1)C(=O)N[C@@H](Cc1ccc(C)cc1)B1O[C@@H]2C[C@@H]3C[C@@H](C3(C)C)[C@]2(C)O1`, the IC50 in assay [1] was 2.73 nM.

In the case of `CC(C)C[C@H](NC(=O)[C@H](Cc1ccccc1)NC(=O)C1CCCc2ccccc21)B1O[C@@H]2C[C@@H]3C[C@@H](C3(C)C)[C@]2(C)O1` (stereo not given in full), in assay [1], the IC50 was found to be 4.18 nM.

With `CC(C)C[C@@H](NC(=O)[C@H](Cc1ccccc1)NC(=O)C1CCCc2ccccc21)B(O)O` (stereo not given in full), the IC50 in assay [1] was found to be 2290 nM.

Take `CC(C)C[C@H](NC(=O)[C@H](Cc1cccc2ccccc12)NC(=O)C1CCCc2ccccc21)B1O[C@@H]2C[C@@H]3C[C@@H](C3(C)C)[C@]2(C)O1` (stereo not given in full): the IC50 in assay [1] was 4.26 nM.

Consider `CC(C)C[C@H](NC(=O)[C@H](Cc1ccc2ccccc2c1)NC(=O)C1CCCc2ccccc21)B1O[C@@H]2C[C@@H]3C[C@@H](C3(C)C)[C@]2(C)O1` (stereo not given in full), for which, in assay [1], the IC50 turned out to be 7.63 nM.

Regarding `CC(C)C[C@H](NC(=O)[C@H](Cc1ccc2ccccc2c1)NC(=O)C1CCCc2ccccc21)B1OC2C[C@@H]3C[C@@H](C3(C)C)[C@]2(C)O1` (stereo not given in full), the IC50 in assay [1] worked out at 1.16 nM.

As for `CC1(C)[C@@H]2C[C@H]3OB([C@H](Cc4ccc(F)cc4)NC(=O)[C@H](Cc4ccccc4)NC(=O)[C@H]4CCCc5ccccc54)O[C@@]3(C)[C@H]1C2`, the IC50 in [1] was 1.26 nM.

`CC1(C)[C@@H]2C[C@H]3OB([C@H](Cc4ccc(F)cc4)NC(=O)[C@H](Cc4ccccc4)NC(=O)c4cnccn4)O[C@@]3(C)[C@H]1C2`: in [1], the IC50 was determined as 3.21 nM.

Consider `Cc1ccc(C[C@H](NC(=O)[C@H](CC(C)C)NC(=O)OC(C)(C)C)B2O[C@@H]3C[C@@H]4C[C@@H](C4(C)C)[C@]3(C)O2)cc1`, for which, in [1], the IC50 came out at 471 nM.

On to `CC(C)C[C@H](NC(=O)[C@H](CC(C)C)NC(=O)c1cccc2c1CCCC2)B1O[C@@H]2C[C@@H]3C[C@@H](C3(C)C)[C@]2(C)O1`, for which the IC50 in assay [1] was determined as 1.15 nM.

For the molecule `CC(C)C[C@H](NC(=O)[C@@H](NC(=O)c1cccc2c1CCCC2)C(C)C)B1O[C@@H]2C[C@@H]3C[C@@H](C3(C)C)[C@]2(C)O1`, the IC50 in assay [1] was determined as 6.96 nM.

Values taken from ChEMBL document CHEMBL1137786, “Design, synthesis, biological evaluation, and structure-activity relationship (SAR) discussion of dipeptidyl boronate proteasome inhibitors, part I: comprehensive understanding of the SAR of alpha-amino acid boronates” (J Med Chem, 2009).
